The values below come from ChEMBL document CHEMBL1157507, “Design, synthesis, and evaluation of novel mutual prodrugs (hybrid drugs) of all-trans-retinoic acid and histone deacetylase inhibitors with enhanced anticancer activities in breast and prostate cancer cells in vitro” (J Med Chem, 2008).

In one series the test system is MDA-MB-231. In words: Growth inhibition of human MDA-MB-231 cells after 5 days by MTT assay. It counts as functional. The conditions noted are these: MDA-MB-231, 120 h. On the technique in general: Tetrazolium assays rely on reduction of a dye to a coloured formazan, in cell work by metabolically active cells.
Series [1] has as its system PC-3. In words: Growth inhibition of human PC3 cells after 5 days by MTT assay. The class given is functional. The settings on record: PC-3, 120 h. Put shortly:
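PC-3 cells in RPMI 1640 with 10% FBS and 1% penicillin/streptomycin (37 °C, 5% CO2) were seeded at 2 × 10⁴/well and allowed to adhere 24 h. They were dosed over a concentration range in 10% DMSO/90% ethanol for 5 days, with drug and medium renewed on day 3. MTT (0.5 mg/mL) was added for 2 h, formazan dissolved in DMSO, and A560 read. Triplicate wells, ≥3 experiments; GI50 from nonlinear regression.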

For another series, the system named is Serum. In words: Stability in 80% human serum in 0.02 M phosphate buffer at pH 7.2 after 24 hrs. It counts as ADME, cell-free. The settings on record: pH 7.2, 24 h. Put shortly:
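Each agent was incubated 24 h at 37 °C in 80% human serum containing 20% 0.02 M phosphate buffer, pH 7.2. Samples were extracted and analysed by reverse-phase C18 HPLC with photodiode-array detection: 350 nm for ATRA and prodrugs, 245 nm for HDIs. The gradient ran from 20 mM ammonium acetate/methanol (50:50) to methanol at 0.8 mL/min.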

The test system of series [2] is MCF7. In words: Growth inhibition of human tamoxifen-resistant MCF7 cells after 5 days by MTT assay. It counts as functional. The settings on record: MCF7, 120 h.
The subject of series [3] is MCF7. In words: Growth inhibition of human MCF7 cells expressing HOX-B7 after 5 days by MTT assay. The class given is functional. The conditions noted are these: MCF7, 120 h.
In series [4] the test system is MCF7. In words: Growth inhibition of human MCF7 cells after 5 days by MTT assay. The class given is functional. The conditions noted are these: MCF7, 120 h.
For series [5], the system named is PC-3. In words: Growth inhibition of human PC3 cells at 20 uM after 5 days by MTT assay. It counts as functional. The settings on record: PC-3, 120 h. The method, boiled down: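 PC-3 cells in RPMI 1640 with 10% FBS were seeded at 2 × 10⁴/well, adhered 24 h, then given a single 20 µM concentration in 10% DMSO/90% ethanol for 5 days, with renewal on day 3. Growth was read by MTT (0.5 mg/mL, 2 h, formazan in DMSO, A560). Triplicate wells; at least three independent experiments.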

The test system of series [6] is MCF7. In words: Growth inhibition of long-term letrozole cultured human MCF7 cells after 5 days by MTT assay. It counts as functional. The conditions noted are these: MCF7, 120 h.

Take `CC1=C(/C=C/C(C)=C/C=C/C(C)=C/C(=O)O)C(C)(C)CCC1` [TRETINOIN]: the figures for the GI50 with MDA-MB-231 and with PC-3 [1] were 10.8 µM and 7.6 µM, respectively.
On to `NCC(=O)Nc1ccccc1NC(=O)c1ccc(CNC(=O)OCc2cccnc2)cc1`, for which the Stability result in the series with Serum is given as “Stable”.
In the case of `CC(=O)Nc1ccc(C(=O)Nc2ccccc2NC(=O)CNC(=O)OCOC(=O)/C=C(C)/C=C/C=C(C)/C=C/C2=C(C)CCCC2(C)C)cc1`, the GI50 in the series on MCF7 [2] turned out to be 0.17 µM; in the series with MCF7 [3], 1.2 µM; in the series on MDA-MB-231, 0.63 µM; with PC-3 [1] it was 4.27 µM; in the series with MCF7 [4], 0.25 µM. Also, the Stability entry in the series with Serum is listed as “Stable”.
For `CC(=O)Nc1ccc(C(=O)Nc2ccccc2N)cc1` [TACEDINALINE], the GI50 was determined as 0.17 µM in the series with MDA-MB-231 and 0.29 µM in the series with PC-3 [1].
For the compound `CCCC(=O)[O-].[Na+]` [SODIUM BUTYRATE], the values for the GI50 in the series on MDA-MB-231 and in the series on PC-3 [1] were greater than 1000 µM and 72.4 µM, respectively.
For the compound `CC(=O)Nc1ccc(C(=O)Nc2ccccc2NC(=O)OCc2ccc(OC(=O)/C=C(C)/C=C/C=C(C)/C=C/C3=C(C)CCCC3(C)C)cc2)cc1`, the GI50 with MCF7 [2] was found to be 0.08 µM; in the series on MCF7 [3], 8.13 µM; in the series with MDA-MB-231 it was 0.02 µM; in the series with PC-3 [1], 0.87 µM; in the series on MCF7 [4], 0.52 µM. In the series with Serum, the Stability result is reported as “Stable”.
Regarding `CCCC(=O)OCc1ccc(OC(=O)/C=C(C)/C=C/C=C(C)/C=C/C2=C(C)CCCC2(C)C)cc1`, the GI50 worked out at 0.01 µM in the series with MDA-MB-231 and 1.02 µM in the series with PC-3 [1]. Moreover, the Stability result in the series on Serum is “Stable”. This compound also registered an inhibition at 20 µM with PC-3 [5] of 80%.
For `CC1=C(/C=C/C(C)=C/C=C/C(C)=C/C(=O)OCOC(=O)NCC(=O)Nc2ccccc2NC(=O)c2ccc(CNC(=O)OCc3cccnc3)cc2)C(C)(C)CCC1`, the GI50 in the series on MCF7 [6] was 0.02 µM; in the series with MCF7 [2], 0.02 µM; in the series with MCF7 [3] it was 0.006 µM; in the series with MDA-MB-231 it was 0.94 µM; in the series on PC-3 [1], 0.04 µM; in the series with MCF7 [4] it was 0.15 µM.
Turning to `CC1=C(/C=C/C(C)=C/C=C/C(C)=C/C(=O)Oc2ccc(COC(=O)Nc3ccccc3NC(=O)c3ccc(CNC(=O)OCc4cccnc4)cc3)cc2)C(C)(C)CCC1`, the GI50 with MCF7 [2] worked out at 0.21 µM; in the series with MCF7 [3], 0.72 µM; in the series with MDA-MB-231, 0.17 µM; with PC-3 [1], 0.18 µM; in the series with MCF7 [4], 0.06 µM. Also, the Stability result in the series with Serum is “Stable”.

A word on the GI50: it is the concentration giving 50% growth inhibition. A low value points to greater sensitivity of the cells. For orientation: inhibition means the percentage by which the read-out fell short of the control. High values mean strong suppression, low ones little suppression.
